Results reported in ChEMBL document CHEMBL1124216, “A novel class of potential central nervous system agents. 3-Phenyl-2-(1-piperazinyl)-5H-1-benzazepines” (1988).

What was measured:
Assay type in all cases: functional
[1] = test system: Canis familiaris; assay: Inhibition of apomorphine induced emesis in dogs at 1 mg/kg of dose.; details: Canis lupus familiaris
Method in brief: (§1)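 Beagle dogs (10-15 kg), groups of three, given compound po in a gelatin capsule; 2 h later apomorphine hydrochloride 0.3 mg/kg sc. Vomiting counted for 1 h; mean inhibition as percent of control. ED50 is the dose giving 50% inhibition of emesis, by Litchfield-Wilcoxon.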

[2] = test system: Mus musculus; assay: The homovanillic acid (HVA) levels in mouse brain at 10 mg/kg of dose.
Method in brief: (§2)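 Mice dosed orally in 0.5% aqueous tragacanth; brains of five mice per compound pooled. Homovanillic acid measured in brain extracts and reported as brain level.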

[3] = test system: Mus musculus; assay: The homovanillic acid (HVA) levels in mouse brain at 50 mg/kg of dose.; method in brief: as §2
[4] = test system: Mus musculus; assay: 3,4 -Dihydroxy phenylacetic acid (DOPAC) levels in mouse brain at 10 mg/kg dose.
Method in brief: (§3)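 Male Std-ddY mice, 20-25 g, dosed orally with compound in 0.5% aqueous tragacanth. DOPAC was measured fluorometrically after purification by column chromatography on Sephadex G-10 and QAE-Sephadex. Brains from five mice per compound were pooled for each determination.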

[5] = test system: Mus musculus; assay: Exploratory activity of mice determined by an antimex activity meter, 100 mg/kg of dose was administered perorally; details: route oral
Method in brief: (§4)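 Male Std-ddY mice (20-25 g), five per dose; compound in 0.5% aqueous tragacanth given orally. Two hours later each mouse placed in an Animex activity meter cage and locomotor activity counted for 3 min. Mean suppression expressed as percent inhibition of control; ED50 by Litchfield-Wilcoxon.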

[6] = test system: Mus musculus; assay: 3,4 -Dihydroxy phenylacetic acid (DOPAC) levels in mouse brain at 50 mg/kg dose.; method in brief: as §3
[7] = test system: Mus musculus; assay: Antimaximal electroshock seizure (MES) activity in mice after peroral administration of 100 mg/kg of compound; 0/5; details: route oral
[8] = test system: Mus musculus; assay: Exploratory activity of mice determined by an antimex activity meter, when administered perorally; details: po; method in brief: as §4
[9] = test system: Rattus norvegicus; assay: Inhibition of self-stimulation response in rats when administered perorally.; details: po
Method in brief: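 Male Wistar HLA rats (300-400 g) with chronic electrodes in the lateral posterior hypothalamus, lever-pressing steadily at 50-100/min. Self-stimulation counted for 10 min before and 2 h after oral dosing. ED50 is the dose causing ≥50% rate inhibition in half the rats (Litchfield-Wilcoxon).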

[10] = test system: Mus musculus; assay: Antiexploratory activity (EXPL) of mice determined by an antimex activity meter, 100 mg/kg of dose was administered perorally; potent inhibition; details: route oral
[11] = test system: Mus musculus; assay: Antitremorine activity(TRM) of mice after peroral administration of 100 mg/kg of compound; Slight inhibition (31-50%); details: route oral
[12] = test system: Canis familiaris; assay: Inhibition of apomorphine induced emesis in dogs when administered perorally; details: Canis lupus familiaris, po; method in brief: as §1
[13] = test system: Mus musculus; assay: Inhibition of conditioned avoidance response in mice when administered perorally; details: po
Method in brief: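 One-way active avoidance in male Std-ddY mice in a dark/light two-compartment box. Mice trained to move to the lit side on a warning stimulus to escape floor shock; groups of 10 avoiding at >80% in 10 trials. Compound po in 0.5% tragacanth. ED50 is the dose halving avoidance rate (Litchfield-Wilcoxon).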

[14] = test system: Mus musculus; assay: Antireserpine activity (RES) of mice after peroral administration of 100 mg/kg of compound; No inhibition; details: route oral
[15] = test system: Mus musculus; assay: Exploratory activity of mice determined by an antimex activity meter, 10 mg/kg of dose was administered perorally; details: route oral
[16] = test system: Mus musculus; assay: Concentration of compound that causes ptosis in the mice when administered perorally; details: po
Method in brief: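 Five male Std-ddY mice per group were dosed orally in 0.5% aqueous tragacanth. At 2 h, eyelid closure was scored macroscopically (8 open to 0 fully closed). Group mean scores formed a dose-response curve. ED50 was the dose reducing the mean score to 50%.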

[17] = test system: Mus musculus; assay: Concentration of compound that causes catalepsy in the mice when administered perorally; details: po
Method in brief: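 Male Std-ddY mice were dosed orally, vehicle 0.5% aqueous tragacanth. At 2 h, forepaws were placed on a rod 4.5 cm high. Failure to remove the paws within 30 s in three successive trials was scored cataleptic. ED50 was the dose giving catalepsy in 50% of mice (Litchfield-Wilcoxon).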

[18] = test system: Mus musculus; assay: Antitremorine activity(TRM) of mice after peroral administration of 100 mg/kg of compound; No inhibition; details: route oral
[19] = test system: Mus musculus; assay: Antiexploratory activity (EXPL) of mice determined by an antimex activity meter, 100 mg/kg of dose was administered perorally; No inhibition; details: route oral
[20] = test system: Mus musculus; assay: Antireserpine activity (RES) of mice after peroral administration of 100 mg/kg of compound; […]; details: route oral
[21] = test system: Mus musculus; assay: Antiexploratory activity (EXPL) of mice determined by an antimex activity meter, 50 mg/kg of dose was administered perorally; Slight inhibition (31-50%); details: route oral
[22] = test system: Mus musculus; assay: Antireserpine activity(RES) of mice after peroral administration of 50 mg/kg of compound; No inhibition; details: route oral
[23] = test system: Mus musculus; assay: Exploratory activity of mice determined by an antimex activity meter, 50 mg/kg of dose was administered perorally; details: Mus musculus, po; method in brief: as §4
[24] = test system: Mus musculus; assay: Antitremorine activity(TRM) of mice after peroral administration of 10 mg/kg of compound; Slight inhibition (31-50%); details: route oral
[25] = test system: Mus musculus; assay: Antimaximal electroshock seizure (MES) activity in mice after peroral administration of 10 mg/kg of compound; 0/5; details: route oral
[26] = test system: Mus musculus; assay: Antimaximal electroshock seizure (MES) activity in mice after peroral administration of 100 mg/kg of compound; 4/5; details: route oral
[27] = test system: Mus musculus; assay: Antimaximal electroshock seizure activity was determined in mice when administered perorally; details: po
[28] = test system: Mus musculus; assay: Antitremorine activity(TRM) of mice after peroral administration of 100 mg/kg of compound; details: route oral
[29] = test system: Mus musculus; assay: Antipentylene tetrazole activity was determined in mice when administered perorally; details: po
Method in brief: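 Groups of five male Std-ddY mice received compound orally in 0.5% tragacanth, then pentylenetetrazole 175 mg/kg ip. Blockade of the tonic extensor component scored as anticonvulsant. ED50 was the dose protecting 50% of animals (Litchfield-Wilcoxon).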

[30] = test system: Mus musculus; assay: Antireserpine activity (RES) of mice after peroral administration of 100 mg/kg of compound; details: route oral
[31] = test system: Mus musculus; assay: Antiexploratory activity (EXPL) of mice determined by an antimex activity meter, 100 mg/kg of dose was administered perorally; details: route oral
[32] = test system: Mus musculus; assay: Antiexploratory activity (EXPL) of mice determined by an antimex activity meter, mg/kg of dose was administered perorally; Slight inhibition (31-50%)
[33] = test system: Mus musculus; assay: Antitremorine activity(TRM) of mice after peroral administration of mg/kg of compound; No inhibition
[34] = test system: Mus musculus; assay: Antireserpine activity (RES) of mice after peroral administration of mg/kg of compound; Slight inhibition (31-50%)
[35] = test system: Mus musculus; assay: Antiexploratory activity (EXPL) of mice determined by an antimex activity meter, 10 mg/kg of dose was administered perorally; Moderate inhibition (51-71%); details: route oral
[36] = test system: Mus musculus; assay: Antiexploratory activity (EXPL) of mice determined by an antimex activity meter, 50 mg/kg of dose was administered perorally; Potent inhibition; details: route oral

Q: Which results are given for `Cl.Cl.OCCN1CCN(C2=Nc3ccccc3CC=C2c2ccc(Cl)cc2)CC1`?
A: inhibition in vivo at 1 mg/kg [1]: 95.5%; Control [2]: 265%; Control [3]: 382%; Control [4]: 186%; inhibition in vivo at 100 mg/kg [5]: 57.3%; Control [6]: 289%; Activity [7]: 0; ED50 [8]: 73.1 mg/kg; ED50 [9]: 25.4 mg/kg; inhibition in vivo at 100 mg/kg [10]: > 71%; inhibition in vivo at 100 mg/kg [11]: 31%; ED50 [12]: 0.19 mg/kg; ED50 [13]: 38.1 mg/kg; inhibition in vivo at 100 mg/kg [14]: < 30%; inhibition in vivo at 10 mg/kg [15]: 40.8%; ED50 [16]: 88.7 mg/kg; ED50 [17]: 66.8 mg/kg

Q: With `CN1CCN(C2=Nc3ccccc3CC=C2c2cccnc2)CC1` as the compound, how does the inhibition in vivo at 100 mg/kg [18] read?
A: < 30%

Q: And the Activity [7]?
A: 0

Q: And the inhibition in vivo at 100 mg/kg [19]?
A: < 30%

Q: What about the inhibition in vivo at 100 mg/kg [20] of the same compound?
A: > 71%

Q: `Cl.Cl.OCCN1CCN(C2=Nc3ccccc3CC=C2c2ccc(Br)cc2)CC1` was tested. Which inhibition in vivo at 1 mg/kg [1] did it give?
A: 72.5%

Q: What about the Control [2] of the same compound?
A: 181%

Q: And the Control [3]?
A: 335%

Q: And the inhibition in vivo at 50 mg/kg [21]?
A: 31%

Q: What about the inhibition in vivo at 50 mg/kg [22] of the same compound?
A: < 30%

Q: What about the inhibition in vivo at 100 mg/kg [18] of the same compound?
A: < 30%

Q: And the inhibition in vivo at 50 mg/kg [23]?
A: 36.1%

Q: What about the Control [4] of the same compound?
A: 106%

Q: What about the Control [6] of the same compound?
A: 291%

Q: What about the Activity [7] of the same compound?
A: 0

Q: What about the inhibition in vivo at 10 mg/kg [15] of the same compound?
A: 31.9%

Q: Which inhibition in vivo at 10 mg/kg [24] does the source give for `CCN1CCN(C2=Nc3ccc(Cl)cc3CC=C2c2ccccc2)CC1.Cl.Cl` here?
A: 31%

Q: What about the Activity [25] of the same compound?
A: 0

Q: And the inhibition in vivo at 100 mg/kg [19]?
A: < 30%

Q: And the Activity [26]?
A: 4

Q: What about the ED50 [27] of the same compound?
A: 93.1 mg/kg

Q: And the inhibition in vivo at 100 mg/kg [14]?
A: < 30%

Q: What about the inhibition in vivo at 100 mg/kg [28] of the same compound?
A: > 71%

Q: And the ED50 [29]?
A: 34.7 mg/kg

Q: `CN1CCN(C2=Nc3ccc(Cl)cc3CC=C2c2ccccc2)CC1.Cl.Cl` was tested. Which inhibition in vivo at 100 mg/kg [30] did it give?
A: < 30%

Q: What about the inhibition in vivo at 100 mg/kg [31] of the same compound?
A: < 30%

Q: And the Activity [25]?
A: 0

Q: What about the Activity [26] of the same compound?
A: 4

Q: What about the ED50 [27] of the same compound?
A: 89.4 mg/kg

Q: And the inhibition in vivo at 100 mg/kg [28]?
A: > 71%

Q: What about the ED50 [29] of the same compound?
A: 42.9 mg/kg

Q: Which Inhibition [32] does the source give for `Cl.Cl.OCCN1CCN(C2=Nc3ccccc3CC=C2c2ccccc2)CC1` here?
A: 31%

Q: What about the Activity [7] of the same compound?
A: 0

Q: And the ED50 [27]?
A: > 100 mg/kg

Q: What about the Inhibition [33] of the same compound?
A: <30%

Q: And the Inhibition [34]?
A: 31%

Q: For `Fc1ccc(C2=CCc3ccccc3N=C2N2CCN(C3CCCCC3)CC2)cc1.O=C(O)/C=C/C(=O)O`, which inhibition in vivo at 1 mg/kg [1] is on record?
A: 46%

Q: And the Control [2]?
A: 295%

Q: What about the inhibition in vivo at 10 mg/kg [35] of the same compound?
A: 51%

Q: What about the Control [3] of the same compound?
A: 343%

Q: And the inhibition in vivo at 50 mg/kg [23]?
A: 84.6%

Q: What about the Control [4] of the same compound?
A: 244%

Q: And the Control [6]?
A: 334%

Q: What about the inhibition in vivo at 50 mg/kg [36] of the same compound?
A: > 71%

Q: What about the inhibition in vivo at 10 mg/kg [15] of the same compound?
A: 61.4%
